The structures appear in SMILES notation.

Assay [1] is described as follows: Inhibition of Escherichia coli PDHc-E1 expressed in Escherichia coli TB1 using sodium pyruvate as substrate and ThDP after 3 mins by 2,6-DCPIP based microplate reader method. The procedure, abridged: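 The enzyme (7.1 µM) was preincubated 3 min at 37 °C with varied inhibitor in 50 mM K3PO4 pH 7.2, 2.0 mM pyruvate and 0.8 mM 2,6-DCPIP. ThDP (0–200 µM) started the reaction, read as A600 decrease. IC50 came from a Hill fit of initial rates.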

A short description of assay [2]: Antibacterial activity against Synechocystis sp. PCC 6803 at 10 uM. It counts as functional.
Assay [3] can be described thus: Antibacterial activity against Synechocystis sp. PCC 6803. Type of assay: functional.
The subject of assay [4] is Colletotrichum orbiculare. The assay is described as follows: Antifungal activity against Colletotrichum orbiculare at 100 ug/ml. Type of assay: functional.
The test system of the next assay is Botrytis cinerea. The assay can be described thus: Antifungal activity against Botrytis cinerea at 100 ug/ml. Type of assay: functional.
The next assay concerns Alternaria solani. The assay can be described thus: Antifungal activity against Alternaria solani at 100 ug/ml. Type of assay: functional.
A further assay relates to Rhizoctonia solani. The assay can be described thus: Antifungal activity against Rhizoctonia solani at 100 ug/ml. Type of assay: functional.
For a further assay, the system named is Escherichia coli. The assay can be described thus: Inhibition of Escherichia coli PDHc-E1 expressed in Escherichia coli TB1 at 100 uM using sodium pyruvate as substrate after 3 mins by 2,6-DCPIP based microplate reader method.
Assay [5] concerns the target T1, Pyruvate dehydrogenase E1 component subunit alpha, somatic form, mitochondrial (Sus scrofa) (UniProt P29804).
T1 sequence (whole entry): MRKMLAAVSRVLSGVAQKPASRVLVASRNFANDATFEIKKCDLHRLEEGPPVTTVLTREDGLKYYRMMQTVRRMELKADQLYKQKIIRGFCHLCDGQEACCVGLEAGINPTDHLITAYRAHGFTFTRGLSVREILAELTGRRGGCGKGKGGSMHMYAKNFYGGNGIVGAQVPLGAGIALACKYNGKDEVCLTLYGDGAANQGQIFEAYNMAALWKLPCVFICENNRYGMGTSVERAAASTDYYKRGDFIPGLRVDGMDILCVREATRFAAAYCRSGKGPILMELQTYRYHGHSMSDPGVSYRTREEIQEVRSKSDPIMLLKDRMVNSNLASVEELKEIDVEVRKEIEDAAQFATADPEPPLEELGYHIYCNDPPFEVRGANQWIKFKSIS
The assay can be described thus: Inhibition of pig heart PDHc-E1 using sodium pyruvate as substrate at 100 uM after 3 mins by 2,6-DCPIP based microplate reader method.

Regarding `Cc1ncc(Cn2cc(COc3ccccc3[N+](=O)[O-])nn2)c(N)n1`, 36.3 µM corresponded to half-maximal inhibition in [1] (IC50). Further, the inhibition at 10 µM in assay [2] was below 30%. The same compound registered a concentration for a half-maximal effect (EC50) in assay [3] above 50 µM.
On to `Cc1ncc(Cn2cc(CSc3nnc(-c4cccc([N+](=O)[O-])c4)o3)nn2)c(N)n1`, for which the inhibition at 100 µg/mL is 40% in assay [4], 59% in the assay with Botrytis cinerea, 48% with Alternaria solani and 60% in the assay with Rhizoctonia solani. The compound further yielded a half-inhibitory concentration (IC50) in assay [1] of 10.4 µM. This compound registered an inhibition at 10 µM in assay [2] of 90%. The compound further had an EC50 in assay [3] of 5.14 µM.
With `Cc1ncc(Cn2cc(CSc3nnc(-c4cc([N+](=O)[O-])cc([N+](=O)[O-])c4)o3)nn2)c(N)n1`, the inhibition at 100 µg/mL in assay [4] turned out to be 33%; with Botrytis cinerea, 41%; in the assay with Alternaria solani, 30%; in the assay on Rhizoctonia solani, 30%. In [1], this compound gave an IC50 of 8.61 µM. The same compound showed an inhibition at 10 µM in assay [2] of 90%. Besides, the EC50 in assay [3] came to 2.33 µM.
With `Cc1ncc(Cn2cc(CSc3nnc(-c4sc(N)nc4C(F)(F)F)n3N)nn2)c(N)n1`, the inhibition at 100 µg/mL in assay [4] is 35%; in the assay with Botrytis cinerea it was 20%; in the assay on Alternaria solani, 21%; with Rhizoctonia solani it was 11%. Half-maximal inhibition in assay [1] (IC50) required 5.03 µM. Further, the inhibition at 10 µM in assay [2] stood at 90%. This compound returned an EC50 in assay [3] of 3.24 µM.
Consider `Cc1ncc(Cn2cc(CSc3nnc(-c4ccccc4F)o3)nn2)c(N)n1`, for which the inhibition at 100 µg/mL in assay [4] is 32%; in the assay with Botrytis cinerea, 28%; in the assay with Alternaria solani, 40%; in the assay with Rhizoctonia solani, 0%. The compound further had a 50% inhibitory concentration (IC50) in [1] of 19.2 µM. The EC50 in assay [3] was determined as 8.05 µM.
Turning to `Cc1ncc(Cn2cc(CSc3nnc(-c4ccc([N+](=O)[O-])cc4)o3)nn2)c(N)n1`, the inhibition at 100 µg/mL in assay [4] amounted to 35%; in the assay on Botrytis cinerea it was 45%; with Alternaria solani, 60%; in the assay on Rhizoctonia solani it was 55%. This compound also showed an IC50 in [1] of 7.59 µM. The compound also gave a 50% effective concentration (EC50) in assay [3] of 9.04 µM.
For the compound `Cc1ncc(Cn2cc(CSc3nnc(-c4ccccc4[N+](=O)[O-])o3)nn2)c(N)n1`, the inhibition at 100 µg/mL came to 48% in assay [4], 54% with Botrytis cinerea, 58% with Alternaria solani and 40% in the assay with Rhizoctonia solani. Besides, in assay [1], the IC50 is 9.84 µM. Moreover, in assay [2], the inhibition at 10 µM came out at 90%. In assay [3], this compound gave an EC50 of 4.76 µM.
Turning to `Cc1ncc(Cn2cc(COc3ccc([N+](=O)[O-])cc3)nn2)c(N)n1`, the IC50 in assay [1] came to 8.8 µM. This compound also gave an inhibition at 10 µM in [2] below 30%. For the same compound, the EC50 in assay [3] was above 50 µM.
For the compound `Cc1ncc(Cn2cc(CSc3nnc(-c4ccc([N+](=O)[O-])cc4Cl)o3)nn2)c(N)n1`, the inhibition at 100 µg/mL in [4] was 38%; in the assay with Botrytis cinerea, 54%; with Alternaria solani it was 35%; in the assay on Rhizoctonia solani, 46%. In assay [1], this compound yielded an IC50 of 12.8 µM. In addition, in [3], the 50% effective concentration (EC50) is 6.37 µM.
Consider `Cc1ncc(Cn2cc(CSc3nnc(-c4ccc(C(F)(F)F)cc4)o3)nn2)c(N)n1`, for which the inhibition at 100 µg/mL in assay [4] was determined as 45%; in the assay with Botrytis cinerea it was 45%; in the assay with Alternaria solani, 35%; in the assay on Rhizoctonia solani it was 0%. This compound yielded an IC50 in assay [1] of 15.9 µM. Moreover, 10 µM produced 90% inhibition in [2]. In addition, a half-maximal response in assay [3] (EC50) required 5.35 µM.
`Cc1ncc(Cn2cc(COc3ccccc3)nn2)c(N)n1` showed an IC50 in [1] of 55.1 µM. This compound also registered an inhibition at 10 µM in assay [2] below 30%. Also, the EC50 in [3] is above 50 µM.
As to `Cc1ncc(Cn2cc(CSc3nnc(-c4sc(N)nc4C)n3N)nn2)c(N)n1`, the inhibition at 100 µg/mL in assay [4] was 26%; with Botrytis cinerea, 16%; in the assay with Alternaria solani, 29%; with Rhizoctonia solani it was 16%. Further, the midpoint of inhibition in assay [1], the IC50, lay at 7.02 µM. Moreover, in assay [2], at 10 µM the inhibition was 90%. In addition, in assay [3], the half-maximal effective concentration (EC50) was determined as 2.3 µM.
The compound `Cc1ncc(Cn2cc(CSc3nnc(-c4ccccc4Cl)o3)nn2)c(N)n1` showed a half-inhibitory concentration (IC50) in [1] of 12.4 µM. The compound also had an EC50 in [3] of 2.28 µM.
Take `CNc1nc(C)c(-c2nnc(SCc3cn(Cc4cnc(C)nc4N)nn3)n2N)s1`: the inhibition at 100 µg/mL in assay [4] was 16%; with Botrytis cinerea it was 11%; in the assay with Alternaria solani, 25%; in the assay with Rhizoctonia solani it was 17%. The same compound had an IC50 in assay [1] of 11.1 µM. In assay [2], this compound gave an inhibition at 10 µM of 90%. The same compound yielded an EC50 in assay [3] of 2.99 µM.
For `Cc1ncc(Cn2cc(CSc3nnc(-c4sc(N)nc4C)o3)nn2)c(N)n1`, the inhibition at 100 µg/mL is 24% in [4], 31% in the assay on Botrytis cinerea, 56% with Alternaria solani and 11% with Rhizoctonia solani. Moreover, the results for the inhibition (in the assay on Escherichia coli; in [5]) were 100% and 27.1%, respectively. Moreover, in assay [1], half-maximal inhibition (IC50) was put at 4.36 µM. The inhibition at 10 µM in assay [2] was determined as 90%. The compound also displayed a concentration giving a half-maximal response (EC50) in assay [3] of 1.63 µM.
For `Cc1ncc(Cn2cc(CSc3nnc(-c4ccc(F)cc4)o3)nn2)c(N)n1`, the inhibition at 100 µg/mL in assay [4] is 32%; with Botrytis cinerea, 60%; in the assay with Alternaria solani it was 44%; in the assay with Rhizoctonia solani, 0%. In addition, in assay [1], the concentration for half-maximal inhibition (IC50) was 9.11 µM. At 10 µM the inhibition in [2] was 90%. The compound further displayed an EC50 in assay [3] of 5.34 µM.
`Cc1ncc(Cn2cc(CSc3nnc(-c4sc(N)nc4C(F)(F)F)o3)nn2)c(N)n1`: the inhibition at 100 µg/mL turned out to be 25% in [4], 60% in the assay with Botrytis cinerea, 53% in the assay on Alternaria solani and 11% with Rhizoctonia solani. In addition, the inhibition worked out at 100% in the assay with Escherichia coli and 28.3% in [5]. The same compound displayed a half-maximal inhibitory concentration (IC50) in assay [1] of 3.94 µM. The compound also registered an inhibition at 10 µM in assay [2] of 90%. Moreover, in [3], it took 1.61 µM to reach a half-maximal effect (EC50).
With `Cc1ncc(Cn2cc(COc3ccc(Cl)cc3Cl)nn2)c(N)n1`, inhibition in assay [1] was half-maximal at 18.7 µM (IC50). In assay [2], this compound displayed an inhibition at 10 µM below 30%. In addition, the EC50 in assay [3] was above 50 µM.
For `Cc1ncc(Cn2cc(CSc3nnc(-c4ccc(Cl)cc4)o3)nn2)c(N)n1`, the inhibition at 100 µg/mL turned out to be 52% in assay [4], 45% in the assay on Botrytis cinerea, 60% with Alternaria solani and 46% in the assay with Rhizoctonia solani. Also, half-maximal inhibition in [1] (IC50) was put at 7.08 µM. The same compound returned an inhibition at 10 µM in assay [2] of 90%. This compound also showed an EC50 in assay [3] of 5.25 µM.
Take `CNc1nc(C)c(-c2nnc(SCc3cn(Cc4cnc(C)nc4N)nn3)o2)s1`: the inhibition at 100 µg/mL in assay [4] was 26%; with Botrytis cinerea, 31%; in the assay on Alternaria solani it was 44%; in the assay on Rhizoctonia solani, 11%. For the same compound, the inhibition in the assay on Escherichia coli came to 100%; in assay [5] it was 15.6%. The compound further came in with a half-inhibitory concentration (IC50) in assay [1] of 6.62 µM. The same compound had an inhibition at 10 µM in [2] of 90%. The same compound displayed an EC50 in [3] of 1.51 µM.
As to `Cc1ncc(Cn2cc(CSc3nnc(-c4ccccc4)o3)nn2)c(N)n1`, the inhibition at 100 µg/mL was 40% in assay [4], 60% with Botrytis cinerea, 47% in the assay with Alternaria solani and 30% in the assay with Rhizoctonia solani. In addition, half-maximal inhibition in assay [1] (IC50) was put at 7.87 µM. This compound yielded an inhibition at 10 µM in [2] of 90%. The EC50 in assay [3] was found to be 5.15 µM.
The compound `Cc1ncc(Cn2cc(CSc3nnc(-c4ccc(Cl)cc4Cl)o3)nn2)c(N)n1` yielded an IC50 in [1] of 13.2 µM. Further, in assay [3], the concentration for a half-maximal effect (EC50) came to 5.99 µM.
On to `CNc1nc(C(F)(F)F)c(-c2nnc(SCc3cn(Cc4cnc(C)nc4N)nn3)n2N)s1`, for which the inhibition at 100 µg/mL in [4] worked out at 28%; in the assay on Botrytis cinerea it was 8%; with Alternaria solani, 21%; with Rhizoctonia solani it was 11%. For the same compound, it took 15.7 µM to reach half-maximal inhibition in [1] (IC50). Also, the concentration giving a half-maximal response (EC50) in [3] worked out at 9.86 µM.
Take `Cc1ncc(Cn2cc(COc3ccc(Cl)cc3)nn2)c(N)n1`: the midpoint of inhibition in assay [1], the IC50, lay at 26.4 µM. In assay [2], the inhibition at 10 µM is below 30%. This compound also registered a half-maximal effective concentration (EC50) in assay [3] above 50 µM.

For the origin of these results see ChEMBL document CHEMBL3774346, “Rational design, synthesis and biological evaluation of 1,3,4-oxadiazole pyrimidine derivatives as novel pyruvate dehydrogenase complex E1 inhibitors” (Bioorg Med Chem, 2016).
